An excerpt weighted towards active compounds, which were near 0.58% of everything screened.
OXTR ag: human OXTR agonists, primary screen, fluorescence, CHO-OTR cells, Fluo-8 calcium | activation, % at 3 µM | 0.32% of 320,000 active | Oxytocin receptor (Homo sapiens), P30559 | AID 2435, 2010 | Fluo-8 calcium fluorescence; normalized: DMSO 0%, oxytocin 100%;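 active = activation above the mean of all tested compounds plus 3 SD, cutoff set per screening run, cut at about 20% in these data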;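 also: peak over basal fluorescence ratio from a 100 s FLIPR kinetic read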
Target sequence (P30559 whole entry, looked up): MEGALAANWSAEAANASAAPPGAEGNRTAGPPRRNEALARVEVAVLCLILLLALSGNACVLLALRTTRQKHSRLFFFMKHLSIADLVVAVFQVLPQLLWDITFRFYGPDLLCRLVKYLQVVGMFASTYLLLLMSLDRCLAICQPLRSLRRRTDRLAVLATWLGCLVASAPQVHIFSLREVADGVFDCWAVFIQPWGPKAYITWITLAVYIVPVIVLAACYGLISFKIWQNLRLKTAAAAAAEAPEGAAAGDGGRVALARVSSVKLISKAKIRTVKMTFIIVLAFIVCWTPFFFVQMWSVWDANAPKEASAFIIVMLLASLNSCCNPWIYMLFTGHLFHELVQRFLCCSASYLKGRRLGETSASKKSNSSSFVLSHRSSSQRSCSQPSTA
TRPML3 ag: human TRPML3 channel agonists, primary screen, cell-based, HEK293 TRPML3-YFP, Fluo-8 calcium fluorescence, 3 µM. 100% = the carbachol control signal. activation, % at 3 µM. 0.29% of 220,000 active;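 active = activation above its plate's cutoff, the mean activation of the plate's test wells plus 3 SD, cut at about 12% in these data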;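 also: 0% = DMSO only wells and 100% = carbachol wells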
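Material: TRPML3-YFP stable HEK293 cells | Dosing: One concentration, 3 µM nominal, 0.3% DMSO | Timing: 125 s total fluorescence read per well | Technique: Fluo-8 calcium dye fluorescence, ex 470-495, em 515-575 nm | Measure: Percent activation from peak-to-basal fluorescence ratio, scaled between DMSO and carbachol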
V1R ag counter: agonists of human V1a receptor, primary screen, counter-screen for OXTR agonist project, fluorescence, CHO-V1R cells. Fluo-8 calcium fluorescence, agonist mode; 0% DMSO, 100% 3 nM vasopressin. Vasopressin V1a receptor (Homo sapiens), P37288. 0.25% of 320,000 active. activation, % at 3 µM;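 active = activation above the mean activation of all tested compounds plus 3 SD, per screening run, cut at about 20% in these data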;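 also: signal is peak over basal fluorescence ratio across a 100 second FLIPR read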
OXTR potentiate: human OXTR potentiators, primary screen, fluorescence, CHO-OTR cells, Fluo-8 calcium. Fluo-8 calcium fluorescence, potentiator mode; 0% = oxytocin EC15, 100% = EC100. Oxytocin receptor (Homo sapiens), P30559. 0.061% of 320,000 active. activation, % at 3 µM;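 active = activation above that plate's cutoff, the mean activation of tested compounds plus 3 SD, cut at about 6.6% in these data, passing the limit was not always enough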;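 also: 100% uses oxytocin at 75 nM as the full agonist control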
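Replication – single well per compound, singlicate · Assay system – CHO cell line stably expressing human OTR · Timing – 6 min pre-incubation, 100 s read · Measure – normalized max/min fluorescence ratio, % activation · Doses – 3.0 µM, one dose · Detection – Fluo-8 calcium dye fluorescence · Probe or stimulus – oxytocin near EC15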
TRPN1 ag: zebrafish TRPN1 channel agonists, primary screen, cell-based, HEK293, calcium fluorescence; AID 1424, 2008; HEK293 zebrafish TRPN1-YFP, Fluo-8 calcium fluorescence; 100% = response to 87 µM carbachol; 0.18% of 220,000 active; activation, % at 3 µM; transient receptor potential cation channel N1 (TRPN1/NompC), Danio rerio;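 active = activation above its plate's cutoff, the mean activation of test wells on that plate plus 3 SD, cut at about 19% in these data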;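 also: 0% = DMSO alone and 100% = 87 µM carbachol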
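Control set: carbachol 87 µM as high control, DMSO as low control; system: HEK293 stable line with zebrafish TRPN1-YFP; read-out: % activation versus carbachol response; detection: intracellular calcium fluorescence with Fluo-8; doses: single test compound dose, 3 µM nominal, 0.3% DMSO; schedule: dye 1 h 37 °C plus 30 min RT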
V1R ag confirm: V1a receptor agonists, calcium signal, confirmation, Fluo-8 calcium fluorescence, CHO-V1R cells | activation, % at 3 µM | shares compounds with V1R ag counter | 20% of 180 active | AID 434964, 2010 | agonist;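 active = average activation exceeds primary screen hit cutoff, cut at about 21% in these data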;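 also: peak over basal fluorescence ratio during a 100 s FLIPR read; 0% = DMSO only wells and 100% = 3 nM vasopressin wells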
OXTR ag counter: human OXTR agonists, counter-screen for V1R agonist project, fluorescence, CHO-OTR cells, triplicate; activation, % at 3 µM; shares compounds with V1R ag counter; 10% of 180 active; Fluo-8 calcium fluorescence;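 active = mean activation over three repeats above the cutoff from the earlier oxytocin receptor agonist screen, cut at about 20% in these data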;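 also: peak over minimum fluorescence ratio within a 100 second FLIPR read; 0% = DMSO only wells and 100% = oxytocin high control wells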
* hit, by the source's call; · = no result shown.

SMILES	OXTR ag	TRPML3 ag	V1R ag counter	OXTR potentiate	TRPN1 ag	V1R ag confirm	OXTR ag counter
CCOc1ccc(CONS(=O)(=O)c2ccc(NC(C)=O)cc2)cc1Cl	11	1	23*	-19	2	9	8
Cc1ccc(F)cc1CNC(=O)C1CCC(=O)N(CC2CCCCC2)C1 (stereo unspecified)	0	·	1	-7	·	·	·
Cc1ccc(NS(=O)(=O)c2ccc(C(=O)N3CCCCCC3)cc2)cc1	14	·	21*	-12	·	13	17
O=C(NCc1cccc(F)c1)c1cccc2c1C(=O)c1ccc(N3CCC(Cc4ccccc4)CC3)cc1S2(=O)=O	11	·	17	-11	·	·	·
Nc1cc(Cl)ccc1C(=O)OCC(=O)NCC1CCCO1 (stereo unspecified)	0	·	1	-1	·	·	·
CC(CC(=O)N1CCN(c2cccc(Cl)c2)CC1)S(=O)(=O)c1ccc2c(c1)NC(=O)CO2 (stereo unspecified)	17	·	21*	-13	·	7	5
CCS(=O)(=O)c1ccc(C(=O)NC2CC2)c(Cl)c1Cl	1	1	0	-3	0	·	·
NS(=O)(=O)c1cccc(NC(=O)CSc2nnc3n2CCCCC3)c1	1	·	3	-4	·	·	·
CCC(C)C(NC(=O)OCc1ccccc1)C(=O)NC(Cc1ccc(O)cc1)C(=O)OC (stereo unspecified)	17	2	27*	-26	8	4	18
Cc1cc(NC(=O)C(C)SCC(=O)NCc2ccc(F)cc2)no1 (stereo unspecified)	-1	·	1	-4	·	·	·
CC(=O)Nc1cccc(C(=O)/C=C/c2ccc(/C=C/C(=O)c3cccc(NC(C)=O)c3)cc2)c1	2	1	0	-9	1	·	·
CCCCN(CC)S(=O)(=O)c1ccc(C(=O)Nc2nnc(-c3cccs3)o2)cc1	0	0	26*	-18	0	8	4
NS(=O)(=O)c1ccc2nc(NC(=O)Nc3ccc(F)cc3)sc2c1	1	·	24*	-2	·	1	1
O=c1c(-c2nc3ccccc3s2)cccn1Cc1ccc(Cl)cc1	0	1	22*	-17	0	0	-1
CCC(NC(=O)c1cc(COc2ccc(C)nc2)on1)c1ccc(C)cc1 (stereo unspecified)	12	·	23*	-18	·	13	13
COCCNC(=O)c1ccccc1NC(=O)c1ccccc1SC	0	0	1	-12	0	·	·
CC(C)Cc1ccc(C(C)C(=O)OCC(=O)c2c[nH]c3ccccc23)cc1 (stereo unspecified)	28*	7	23*	-7	18	·	·
Nc1nonc1-n1nnc(C(=O)N/N=C/c2cccnc2)c1CSc1ccc(Cl)cc1	15	·	21*	-8	·	3	5
CCOc1ccc(NC(=O)c2cccc(NC(=O)c3ccccc3)c2)cc1	1	·	50*	-18	·	2	-1
COCCN=C1N[C@@H](c2cccc(C(F)(F)F)c2)C(C(=O)OC)=C(C)N1Cc1ccccc1	14	·	5	-10	·	·	·
O=C(CCCN=C1NS(=O)(=O)c2ccccc21)OCC(=O)c1ccc(Br)cc1	14	·	26*	-14	·	10	8
O=C1c2ccccc2C(=O)N1CCC#Cc1ccc2cc(CCCO)oc(=O)c2c1	15	·	26*	-11	·	9	8
